According to ChEMBL document CHEMBL4350999, “Enhanced tumor retention of NTSR1-targeted agents by employing a hydrophilic cysteine cathepsin inhibitor” (Eur J Med Chem, 2019):
Activity calls are given as the source filed them. No cut-off for these calls is given here.

How the values were obtained:
Cathepsin B [1] = molecular target: T1, Cathepsin B (Homo sapiens, UniProt P07858); experiment: Inhibition of human liver cathepsin B assessed as second order rate constant using Z-Arg-Arg-AMC as substrate measured every 5 mins for 1 hr by fluorescence assay
Outline: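 Human liver cathepsin B, 2 nM final, in 0.1 M phosphate pH 5.8 (1 mM EDTA, 2.7 mM DTT, 0.03% Brij35). Enzyme mixed with conjugate (1–500 nM final), then Z-Arg-Arg-AMC added (800 μM final); 37 °C. […] Biological triplicate.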

Cathepsin B [2] = molecular target: T1, Cathepsin B; experiment: Inhibition of human liver cathepsin B assessed as inhibition constant using Z-Arg-Arg-AMC as substrate measured every 5 mins for 1 hr by fluorescence assay
Cathepsin B [3] = molecular target: T1, Cathepsin B; experiment: Inhibition of human liver cathepsin B assessed as pseudo Michaelis-Menten constant at 10 nM using varying levels of Z-Arg-Arg-AMC as substrate measured every 5 mins for 1 hr by fluorescence assay

With `CC(C)C[C@H](NC(=O)CCC(=O)O)C(=O)N[C@@H](CCCNC(=N)N)C(=O)NCCN=[N+]=[N-]` the inhibition (Cathepsin B [1]) was “inactive”, the inhibition (Cathepsin B [2]) was “inactive” and the K (Cathepsin B [3]) was 185 µM.
